Compound activity (PubChem BioAssay)
Only some compounds are listed: those with a hit (about 2.2% of all), similar ones and a draw of the others.
ARFGAP1 inh – inhibitors of rat ARFGAP1 GAP activity, primary screen, biochemical, fluorescence polarization, GDP tracer; ADP-ribosylation factor GTPase-activating protein 1 (Rattus norvegicus), Q62848; Arfgap1-stimulated ARF1 GTP hydrolysis, GDP FP detection; inhibition, % at 16.5 µM; 360,000 tested, 0.26% active; AID 651572, 2012;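 active = inhibition above a per-plate limit, mean inhibition of low control wells plus 3 SD, cut at about 25% in these data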;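 also: 0% = DMSO wells with enzyme and 100% = wells lacking Arfgap1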
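Repeats: one replicate per compound; assay system: rat Arfgap1 catalytic domain, aa 1-136; times: enzyme reaction 120 min at 25 °C after 20 min preincubation; detection: FP of antibody-bound GDP Alexa 633 tracer, ex 620/em 688 nm; benchmarks: high control wells lacking Arfgap1, low control full reaction with DMSO; reagent: human ARF1(Δ1-17)-GTP substrate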
V-ATPase pHluor – regulators of yeast V-ATPase proton pumping, primary screen, pHLuorin cytosolic pH fluorescence | S. cerevisiae | response, % at 10 µM | 350,000 tested, 0.37% active | AID 504577, 2011; in the data active = response mostly above about 7.3%, no sharp cut-off; inactive = mostly below about 5.4%; also: actives read high
CendR NRP1 mod – modulators of CendR peptide binding to NRP-1, primary screen, biochemical, fluorescence polarization, uHTS | Neuropilin-1 (Homo sapiens), O14786 | FAM-RPARPAR peptide binding to NRP-1 | inhibition, % at 25 µM | 360,000 tested, 0.85% active;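 active = inhibition or corrected inhibition above about 18%, plus a signal ratio from 0.5 to 1.5, limit read from the data, passing the limit was not always enough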
ASAP1 GAP inh – inhibitors of human ASAP1 ArfGAP activity, primary screen, biochemical, fluorescence polarization | ASAP1-stimulated ARF1 GTP hydrolysis, GDP FP detection | Arf-GAP with SH3 domain, ANK repeat and PH domain-containing protein 1 (Homo sapiens), … | inhibition, % at 16.5 µM | 360,000 tested, 0.19% active | AID 624377, 2012; in the data active = inhibition above about 25%;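 also: 0% = vehicle with enzyme and substrate and 100% = no enzyme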
Granule exo inh – LAMP-1 surface exposure blockers, TALL-104 cells – cell-based, flow cytometry, MLPCN library, primary screen. inhibition, % at 10 µM. TALL-104 LAMP-1 surface exposure; cells stimulated with thapsigargin and PMA. AID 651702, 2012. 360,000 tested, 0.66% active;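 active = inhibition above about 55%, limit read from the data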
* hit, by the source's call.

How did CCc1cc(C(=O)Nc2ccc(OC)nc2)sc1C do in these assays?
ARFGAP1 inh: 8; V-ATPase pHluor: 5; CendR NRP1 mod: 24*; ASAP1 GAP inh: -1; Granule exo inh: 1

Results for O=C(CCC(=O)c1cccs1)Nc1ccccc1F ?
ARFGAP1 inh: 7; V-ATPase pHluor: 19*; CendR NRP1 mod: -4; ASAP1 GAP inh: 1; Granule exo inh: -1

Results for CCN1C[C@@H]2[C@@H]3C(=O)N(Cc4ccccc4)C(=O)[C@@H]3[C@](CC)(C1=O)N2C(=O)c1ccc(C(C)(C)C)cc1 ?
ARFGAP1 inh: -4; V-ATPase pHluor: -4; CendR NRP1 mod: 26*; ASAP1 GAP inh: -13; Granule exo inh: -3

How did COc1cc2c(cc1[N+](=O)[O-])-c1ccc([N+](=O)[O-])cc1C2=NO do in these assays?
ARFGAP1 inh: 17; V-ATPase pHluor: -1; CendR NRP1 mod: -13; ASAP1 GAP inh: 8; Granule exo inh: 8

Results for O=C1NC[C@H](CCCCN2C[C@@H](Cc3ccccc3)N(CC3CCCCC3)C(=O)C2=O)N(CCC2CCCCC2)C1=O ?
ARFGAP1 inh: 8; CendR NRP1 mod: 7; ASAP1 GAP inh: 0; Granule exo inh: -6

Results for O=C(c1ccc(-c2ccc([N+](=O)[O-])cc2)o1)N1CCCCC1 ?
ARFGAP1 inh: 16; V-ATPase pHluor: 1; CendR NRP1 mod: 0; ASAP1 GAP inh: 7; Granule exo inh: 29

What do the screens show for `CCOc1ccccc1N(C(=O)c1snc(C(N)=O)c1N)C(C(=O)NC1CCCC1)c1cccs1` (configuration not stated)?
ARFGAP1 inh: 12; V-ATPase pHluor: 0; CendR NRP1 mod: 8; ASAP1 GAP inh: 3; Granule exo inh: 74*

How did CCOC(=O)[C@H]1[C@H]2COc3ccccc3[C@@H]2N2C(=O)c3ccc(Cl)cc3NC(=O)[C@@]12C do in these assays?
ARFGAP1 inh: 1; V-ATPase pHluor: 1; CendR NRP1 mod: 9; ASAP1 GAP inh: 11; Granule exo inh: -5

How did CN(C(=O)COC(=O)Cc1c(Cl)cccc1Cl)C1CCS(=O)(=O)C1 (configuration not stated) do in these assays?
ARFGAP1 inh: -9; V-ATPase pHluor: -3; CendR NRP1 mod: 26*; ASAP1 GAP inh: -10; Granule exo inh: 19

What do the screens show for `COC(=O)Cc1ccc(NC(=S)NCC(C)C)cc1`?
ARFGAP1 inh: 3; V-ATPase pHluor: 2; CendR NRP1 mod: -4; ASAP1 GAP inh: -9; Granule exo inh: -2

How did Cc1oc(-c2ccc(Cl)cc2)cc1C(=O)NC1CCN(Cc2ccccc2)CC1 do in these assays?
ARFGAP1 inh: -9; V-ATPase pHluor: 2; CendR NRP1 mod: 9; ASAP1 GAP inh: 1; Granule exo inh: 80*

How did CCn1cc(-c2ccnc3cc(C(=O)O)nn23)c(C)n1 do in these assays?
ARFGAP1 inh: 6; V-ATPase pHluor: -2; CendR NRP1 mod: 32*; ASAP1 GAP inh: -8; Granule exo inh: 1

What do the screens show for `CCS(=O)(=O)Nc1cccc(C2=NN(S(=O)(=O)c3ccccc3)C(c3ccco3)C2)c1` (configuration not stated)?
ARFGAP1 inh: -9; V-ATPase pHluor: 2; CendR NRP1 mod: -18; ASAP1 GAP inh: -14; Granule exo inh: 0

How did CCOC(=O)c1ccc(N2C(=O)CC(Sc3nnc(C)s3)C2=O)cc1 (configuration not stated) do in these assays?
ARFGAP1 inh: -7; V-ATPase pHluor: -5; CendR NRP1 mod: 35*; ASAP1 GAP inh: -11; Granule exo inh: 4

What do the screens show for `CCOc1ccc(N(CC(=O)NCc2ccco2)C(=O)CCC(=O)Nc2ccccn2)cc1`?
ARFGAP1 inh: 2; V-ATPase pHluor: 3; CendR NRP1 mod: 5; ASAP1 GAP inh: 2; Granule exo inh: -6

What do the screens show for `COc1ccc(NC(=O)CN(C)CC(=O)Nc2cccc(F)c2)cc1Cl`?
ARFGAP1 inh: -1; V-ATPase pHluor: -4; CendR NRP1 mod: 28*; ASAP1 GAP inh: 22; Granule exo inh: 2

How did CCCCCN(C(=O)Cc1c(C)n(CCCCC)c2ccccc12)c1ccc(Oc2cccnc2)c(C)c1 do in these assays?
ARFGAP1 inh: -12; ASAP1 GAP inh: 5

What do the screens show for `CCCN1CCC(NC(=O)Nc2ccc(OC)c(OC)c2)CC1`?
ARFGAP1 inh: -3; V-ATPase pHluor: -4; CendR NRP1 mod: 49*; ASAP1 GAP inh: 2; Granule exo inh: -6

Results for CC(C)NC(=S)N1CCCN(c2ncccc2[N+](=O)[O-])CC1 ?
ARFGAP1 inh: 13; V-ATPase pHluor: 4; CendR NRP1 mod: 0; ASAP1 GAP inh: 10; Granule exo inh: -1

What do the screens show for `Cn1cc(-c2cc(C(=O)O)on2)cn1`?
ARFGAP1 inh: -2; V-ATPase pHluor: 0; CendR NRP1 mod: 25*; ASAP1 GAP inh: -11; Granule exo inh: 6

What do the screens show for `CC(=O)NNC(=O)CN1C(=O)/C(=C/c2ccccc2)SC1=S`?
ARFGAP1 inh: -6; V-ATPase pHluor: -2; CendR NRP1 mod: 11; ASAP1 GAP inh: 0; Granule exo inh: -2

How did O=C(N[C@H]1C/C=C\C[C@@H](CC(=O)N(CCO)Cc2ccccc2)C(=O)NC[C@H](c2ccccc2)OC1=O)OCC1c2ccccc2-c2ccccc21 do in these assays?
ARFGAP1 inh: 10; V-ATPase pHluor: 2; CendR NRP1 mod: -9; ASAP1 GAP inh: -1; Granule exo inh: 42

What do the screens show for `O=C(Nc1ccccc1)NC1(C(=O)N2CCN(c3ncccn3)CC2)CCCCC1`?
ARFGAP1 inh: 16; V-ATPase pHluor: 16*; CendR NRP1 mod: 13; ASAP1 GAP inh: -6; Granule exo inh: 0

What do the screens show for `COc1cc(/C=N/NC2=NCCCCC2)ccc1O`?
ARFGAP1 inh: 0; V-ATPase pHluor: -1; CendR NRP1 mod: 12; ASAP1 GAP inh: 18; Granule exo inh: -2

What do the screens show for `C#CCOCCOCCOCCNc1nc(N2CCN(C(=O)CCCCCCCCCCNC(=O)Cn3cc(C[C@@H](C)O)nn3)CC2)nc(N2CCN(C(=O)CCCCCCCCCCNC(=O)[C@@H](CCC(=O)O)n3cc(CCCCCN)nn3)CC2)n1`?
ARFGAP1 inh: 7; V-ATPase pHluor: -4; CendR NRP1 mod: -1; ASAP1 GAP inh: 0; Granule exo inh: 7

Results for CCCS(=O)(=O)NC(=O)C1(C)CCCN(C(=O)c2ccc3ccccc3c2)C1 (configuration not stated) ?
ARFGAP1 inh: 16; CendR NRP1 mod: -1; ASAP1 GAP inh: -7; Granule exo inh: -8

How did COC1=C(Br)C(=O)c2ncccc2C1=O do in these assays?
ARFGAP1 inh: 22; V-ATPase pHluor: -3; CendR NRP1 mod: 36*; ASAP1 GAP inh: 47*; Granule exo inh: 107*

Results for COC/C=C/C1=CC2=CC(=O)C(C)(OC(=O)c3cnc4ccccc4n3)C(=O)C2=CN1CCCCO (configuration not stated) ?
ARFGAP1 inh: -14; V-ATPase pHluor: 1; CendR NRP1 mod: 15; ASAP1 GAP inh: 7; Granule exo inh: 28

What do the screens show for `CCc1c(Cc2ccccc2)ncn1CCc1ccccc1OC`?
ARFGAP1 inh: -8; ASAP1 GAP inh: 7

Results for CN1CCCCC(NC(=O)c2cccs2)C1=O (configuration not stated) ?
ARFGAP1 inh: 4; ASAP1 GAP inh: -2
